Assay results: ChEMBL document CHEMBL2086264
≈ marks a conversion by molar mass, not a printed value. Calls of active or inactive are those of the source. The calls are words filed in the database; no cut-off is given here.

What was measured:
[1] = Inhibition of Staphylococcus aureus PlsY expressed in Escherichia coli FB23281 using [U-14C]glycerol-PO4 as substrate after 20 mins by scintillation counting
Procedure, shortened: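 Membranes from E. coli FB23281 (ΔplsY) expressing S. aureus PlsY (SA1187), 4 µg per reaction. pH 7.4 buffer of 100 mM Tris–HCl, 150 mM NaCl, 1 mg/mL BSA and 5 mM Na3VO4, with 100 µM [U-14C]glycerol-PO4. Started with 16:0-PO4 (final 100 µM), 20 min at 37°C. Spotted on filter discs, washed in graded ice-cold TCA, scintillation counted.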

Staphylococcus aureus = test: Antibacterial activity against Staphylococcus aureus ATCC 29213 after overnight incubation by microbroth dilution assay; assay type: functional
Procedure, shortened: (§1)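 CLSI M7A7 microbroth dilution in Mueller-Hinton broth; S. pneumoniae broth given 5% lysed horse blood. DMSO stocks of 10 mg/mL; twofold dilutions to final 200–0.0125 µg/mL. Mid-log inoculum (OD600 0.5) diluted to final OD600 0.0005 (~10^5 CFU/mL). Overnight at 37°C; MIC is the lowest concentration inhibiting 90% of visible growth.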

Streptococcus pneumoniae = test: Antibacterial activity against Streptococcus pneumoniae R6 after overnight incubation by microbroth dilution assay; assay type: functional; procedure, shortened: as §1
Enterococcus faecalis = test: Antibacterial activity against Enterococcus faecalis ATCC 33186 after overnight incubation by microbroth dilution assay; assay type: functional
Procedure, shortened: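 CLSI microbroth dilution in Mueller-Hinton broth; compounds dissolved in DMSO, twofold serial dilutions giving final 200–0.0125 µg/mL. Inoculum from single colony grown at 37°C to mid-log (OD600 0.5), diluted to final OD600 0.0005 (~10^5 CFU/mL). Incubated overnight at 37°C; MIC = lowest concentration inhibiting 90% of visible growth.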

Bacillus subtilis = test: Antibacterial activity against Bacillus subtilis ATCC 23857 after overnight incubation by microbroth dilution assay; assay type: functional; procedure, shortened: as §1
Bacillus anthracis [2] = test: Antibacterial activity against Bacillus anthracis after overnight incubation by microbroth dilution assay; assay type: functional
Bacillus anthracis [3] = test: Inhibition of protein synthesis in Bacillus anthracis sterne assessed as Inhibition of [3H]amino acid incorporation into protein incubated for 15 mins prior to [3H]amino acid addition measured after 30 mins by scintillation counting; assay type: functional, organism-based
Bacillus anthracis [4] = test: Inhibition of DNA synthesis in Bacillus anthracis sterne assessed as Inhibition of [3H]thymidine incorporation into DNA incubated for 15 mins prior to [3H]thymidine addition measured after 30 mins by scintillation counting; assay type: functional, organism-based
Bacillus anthracis [5] = test: Inhibition of RNA synthesis in Bacillus anthracis sterne assessed as Inhibition of [3H]uracil incorporation into RNA incubated for 15 mins prior to [3H]uracil addition measured after 30 mins by scintillation counting; assay type: functional, organism-based

SMILES	IC50 [1] [µM]	MIC90 (Staphylococcus aureus) [µg/mL]	MIC90 (Streptococcus pneumoniae) [µg/mL]	MIC90 (Enterococcus faecalis) [µg/mL]	MIC90 (Bacillus subtilis) [µg/mL]	MIC90 (Bacillus anthracis [2]) [µg/mL]	inhibition (Bacillus anthracis [3])	inhibition (Bacillus anthracis [4])	inhibition (Bacillus anthracis [5])
C=CCCCCCCCCC(=O)NS(=O)(=O)Oc1ccc(OC)cc1	27	12.5 (≈ 33.8 µM)	200 (≈ 541 µM)	1.6 (≈ 4.33 µM)	6.25 (≈ 16.9 µM)	12.5 (≈ 33.8 µM)	Active	Active	Active
CCCCCCCCCCCCCCCC(=O)NS(=O)(=O)OC1CCCC1 [CYCLOPENTYL PALMITOYLSULFAMATE]	> 100	> 200	> 200	> 200	> 200	> 100	Active	Active	Active
CCCCCCCCCCCCCCCC(=O)NS(=O)(=O)Oc1ccc2c(c1)OCO2	12	100 (≈ 219 µM)	3.13 (≈ 6.87 µM)	> 200	> 200	> 100	Active	Active	Active
CCCCCCCCCCCCCCCC(=O)NS(=O)(=O)Oc1ccc(-c2ccc([N+](=O)[O-])cc2)cc1	11	100 (≈ 188 µM)	0.78 (≈ 1.46 µM)	> 200	> 200	1.56 (≈ 2.93 µM)	Active	Active	Active
CCCCCCCCCCCCCCCC(=O)NS(=O)(=O)Oc1ccc(C)cc1	12	> 200	> 200	200 (≈ 470 µM)	200 (≈ 470 µM)	6.25 (≈ 14.7 µM)	Active	Active	Active
CCCCCCCCCCCCCCCC(=O)NS(=O)(=O)Oc1ccc(CCN)cc1	> 100	> 200	> 200	> 200	> 200	> 100	Active	Active	Active
CCCCCCCCCCCCCCCC(=O)NS(=O)(=O)Oc1ccccc1 [PHENYL PALMITOYLSULFAMATE]	8	> 200	> 200	50 (≈ 121 µM)	50 (≈ 121 µM)	3.13 (≈ 7.6 µM)	Active	Active	Active
CCCCCCCCCCCCCCCC(=O)NS(=O)(=O)OC1CCOC1 (stereo unspecified)	45	25 (≈ 61.6 µM)	> 200	> 200	> 200	1.56 (≈ 3.85 µM)	Active	Active	Active
CCCCCCCCCCCCCCCC(=O)NS(=O)(=O)Oc1ccc(CCNC(=O)OC(C)(C)C)cc1	22	> 200	3.13 (≈ 5.64 µM)	> 200	> 200	1.56 (≈ 2.81 µM)	Active	Active	Active
CCCCCCCCCCCCCCCC(=O)NS(=O)(=O)Oc1ccc2ncccc2c1	9	> 200	1.56 (≈ 3.37 µM)	200 (≈ 432 µM)	200 (≈ 432 µM)	3.13 (≈ 6.77 µM)	Active	Active	Active
CCCCCCCCCCCCCCCC(=O)NS(=O)(=O)Oc1ccc(Cl)c(Cl)c1	9	> 200	> 200	100 (≈ 208 µM)	100 (≈ 208 µM)	12.5 (≈ 26 µM)	Active	Active	Active
O=C(CCCCCCc1ccccc1)NS(=O)(=O)Oc1ccccc1	76	50 (≈ 138 µM)	50 (≈ 138 µM)	100 (≈ 277 µM)	> 200	12.5 (≈ 34.6 µM)	Active	Active	Active
CCCCCCCCCCCCCCCC(=O)NS(=O)(=O)OC1CCCCC1 [CYCLOHEXYL PALMITOYLSULFAMATE]	5	> 200	100 (≈ 239 µM)	> 200	> 200	6.25 (≈ 15 µM)	Active	Active	Active
CCCCCCCCCCCCCCCC(=O)NS(=O)(=O)Oc1ccc(Cl)cc1	6	> 200	100 (≈ 224 µM)	> 200	> 200	6.25 (≈ 14 µM)	Active	Active	Active
CCCCCCCCCCCCCCCC(=O)NS(=O)(=O)Oc1ccc2c(OS(N)(=O)=O)coc2c1	41	25 (≈ 45.7 µM)	3.13 (≈ 5.73 µM)	100 (≈ 183 µM)	100 (≈ 183 µM)	3.13 (≈ 5.73 µM)	Active	Active	Active
CCCCCCCCCCCCCC(=O)NS(=O)(=O)Oc1ccc(OC)cc1	6	> 200	> 200	6.25 (≈ 15.1 µM)	> 200	0.78 (≈ 1.89 µM)	Active	Active	Active
CCCCCCCCCCCCCCCC(=O)NS(=O)(=O)Oc1ccc(OC)cc1	8	12.5 (≈ 28.3 µM)	12.5 (≈ 28.3 µM)	3.12 (≈ 7.06 µM)	3.12 (≈ 7.06 µM)	3.13 (≈ 7.09 µM)	Active	Active	Active
O=C(CCCCCc1ccccc1)NS(=O)(=O)Oc1ccccc1	100	100 (≈ 288 µM)	50 (≈ 144 µM)	50 (≈ 144 µM)	> 200	100 (≈ 288 µM)	Active	Active	Active
O=C(CCCCCCCCCCc1ccccc1)NS(=O)(=O)Oc1ccccc1	8	6.25 (≈ 15 µM)	200 (≈ 479 µM)	12.5 (≈ 29.9 µM)	100 (≈ 239 µM)	3.13 (≈ 7.5 µM)	Active	Active	Active
